The record followed here is ChEMBL document CHEMBL2177085 (J Med Chem, 2012).

For assay [1], the target named is Protein kinase C alpha type (Homo sapiens) (UniProt P17252). Nature of the assay: Inhibition of PKCalpha assessed as enzyme residual activity at 10 uM relative to untreated control. In outline: (§1)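 Residual kinase activity at 10 μM compound, determined by a commercial kinase profiling service (Millipore) across 15 kinases of different classes. Each compound tested in duplicate.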

The target of assay [2] is Glycogen synthase kinase-3 beta (Homo sapiens, UniProt P49841). Nature of the assay: Inhibition of GSK3beta assessed as enzyme residual activity at 10 uM relative to untreated control. In outline:
as §1

The subject of assay [3] is MKN-45. The assay is described as follows: Cytotoxic activity against human MKN45 cells assessed as cell viability at 5 uM incubated for 5 days by MTT assay. Type of assay: functional. Particulars: MKN-45, 120 h, read-out: Activity. The procedure, abridged: (§2)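 MTT viability: exponentially growing cells, 10 000 viable cells/well in RPMI plated overnight, then exposed to test compounds for 3 days (HT-29, Molm-14) or 5 days (Mkn-45) at 37 °C, 5% CO2. MTT added for 4 h, then SDS/HCl solubilization overnight and absorbance read at 562 nm. Viability is expressed relative to untreated cells (100%). Triplicate.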

Assay [4] addresses Vascular endothelial growth factor receptor 2 (Homo sapiens, UniProt P35968). Nature of the assay: Inhibition of VEGFR2 assessed as enzyme residual activity at 10 uM relative to untreated control. In outline:
as §1

The target of assay [5] is T1, Receptor-type tyrosine-protein kinase FLT3 (Homo sapiens, UniProt P36888).
T1 sequence (P36888 whole entry): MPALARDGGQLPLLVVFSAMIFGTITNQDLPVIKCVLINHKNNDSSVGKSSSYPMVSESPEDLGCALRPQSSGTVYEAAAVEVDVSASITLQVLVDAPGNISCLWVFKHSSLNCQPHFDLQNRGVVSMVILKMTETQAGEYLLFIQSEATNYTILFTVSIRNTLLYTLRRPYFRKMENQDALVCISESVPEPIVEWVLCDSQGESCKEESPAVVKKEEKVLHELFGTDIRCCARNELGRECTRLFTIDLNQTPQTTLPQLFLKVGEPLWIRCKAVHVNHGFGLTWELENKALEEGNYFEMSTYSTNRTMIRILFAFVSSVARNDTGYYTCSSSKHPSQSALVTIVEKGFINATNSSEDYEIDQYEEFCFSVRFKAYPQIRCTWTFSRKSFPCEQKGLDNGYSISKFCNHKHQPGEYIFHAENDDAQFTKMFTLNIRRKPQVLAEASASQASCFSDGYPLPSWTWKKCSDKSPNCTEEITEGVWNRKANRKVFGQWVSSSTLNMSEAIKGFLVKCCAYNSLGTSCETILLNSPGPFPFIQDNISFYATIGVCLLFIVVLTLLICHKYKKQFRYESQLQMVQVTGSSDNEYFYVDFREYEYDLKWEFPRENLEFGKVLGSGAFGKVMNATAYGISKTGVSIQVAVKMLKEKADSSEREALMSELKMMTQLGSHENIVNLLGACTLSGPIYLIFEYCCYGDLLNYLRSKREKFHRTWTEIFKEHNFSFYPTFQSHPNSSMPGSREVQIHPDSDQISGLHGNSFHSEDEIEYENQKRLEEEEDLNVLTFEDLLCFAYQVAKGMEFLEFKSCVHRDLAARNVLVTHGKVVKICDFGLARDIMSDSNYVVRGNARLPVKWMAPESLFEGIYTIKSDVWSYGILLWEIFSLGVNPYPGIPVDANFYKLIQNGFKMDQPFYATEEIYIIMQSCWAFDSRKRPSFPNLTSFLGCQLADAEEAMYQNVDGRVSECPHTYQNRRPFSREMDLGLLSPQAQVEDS
Nature of the assay: Inhibition of FLT3. The procedure, abridged: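 Run as an outsourced kinase profiling service (Millipore IC50 Profiler), with the protocol referred to the provider. Gives IC50 values and residual activity at 10 μM test compound. Compounds tested in duplicate.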

The target in assay [6] is Protein kinase C epsilon type (Homo sapiens) (UniProt Q02156). Nature of the assay: Inhibition of PKCepsilon assessed as enzyme residual activity at 10 uM relative to untreated control. The procedure, abridged: as §1
Protein kinase C epsilon type (Homo sapiens), sequence (Q02156 whole entry): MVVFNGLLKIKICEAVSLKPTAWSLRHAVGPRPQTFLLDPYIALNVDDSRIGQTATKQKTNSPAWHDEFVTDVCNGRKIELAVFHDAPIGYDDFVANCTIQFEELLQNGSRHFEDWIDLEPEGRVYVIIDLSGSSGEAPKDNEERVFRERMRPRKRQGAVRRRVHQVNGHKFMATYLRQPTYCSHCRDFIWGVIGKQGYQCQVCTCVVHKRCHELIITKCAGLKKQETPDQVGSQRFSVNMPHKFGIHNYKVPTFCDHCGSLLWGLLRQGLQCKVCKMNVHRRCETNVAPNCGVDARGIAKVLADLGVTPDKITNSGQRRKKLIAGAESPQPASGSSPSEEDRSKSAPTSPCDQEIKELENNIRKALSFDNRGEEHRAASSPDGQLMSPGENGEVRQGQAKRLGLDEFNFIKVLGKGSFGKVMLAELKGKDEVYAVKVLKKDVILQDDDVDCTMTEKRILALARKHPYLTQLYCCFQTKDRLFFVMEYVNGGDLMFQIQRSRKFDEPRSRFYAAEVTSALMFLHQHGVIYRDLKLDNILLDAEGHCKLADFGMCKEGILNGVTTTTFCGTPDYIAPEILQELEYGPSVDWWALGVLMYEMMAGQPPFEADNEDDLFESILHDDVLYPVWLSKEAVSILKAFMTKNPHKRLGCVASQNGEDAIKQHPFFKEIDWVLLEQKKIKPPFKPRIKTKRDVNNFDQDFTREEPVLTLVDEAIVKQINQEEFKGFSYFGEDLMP
Assay [7] has as its system MKN-45. The assay is described as follows: Induction of apoptosis in human MKN45 assessed as accumulation at subG1 phase at 20 uM incubated for 7 days by flow cytometry (reference value: 10.9 +/- 3.2%). Format: functional. A general note: A flow cytometer gives signals particle by particle.
Assay [8] deals with Cyclin-dependent kinase 1/cyclin B1 (Homo sapiens) (UniProt P06493+P14635). Nature of the assay: Inhibition of CDK1/cyclinB assessed as enzyme residual activity at 10 uM relative to untreated control. Type of assay: protein-complex assay. The procedure, abridged:
as §1

In assay [9] the test system is MOLM-14. Nature of the assay: Cytotoxic activity against human MOLM14 cells assessed as cell viability at 50 uM incubated for 3 days by MTT assay. Particulars: MOLM-14, 72 h, read-out: Activity. Format: functional. The procedure, abridged:
as §2
Background: Tetrazolium dyes change colour on reduction, which living cells bring about.

The target of assay [10] is Angiopoietin-1 receptor (Homo sapiens) (UniProt Q02763). Nature of the assay: Inhibition of TIE2 assessed as enzyme residual activity at 10 uM relative to untreated control. In outline:
as §1

For assay [11], the target named is Protein kinase C gamma type (Homo sapiens) (UniProt P05129). The assay is described as follows: Inhibition of PKCgamma assessed as enzyme residual activity at 10 uM relative to untreated control. In outline:
as §1

Assay [12] has as its system MOLM-14. The assay is described as follows: Cytotoxic activity against human MOLM14 cells assessed as cell viability at 0.5 uM incubated for 3 days by MTT assay. Type of assay: functional. The following applies: MOLM-14, 72 h, read-out: Activity. In outline: as §2
The subject of assay [13] is MKN-45. The assay is described as follows: Cytotoxic activity against human MKN45 cells assessed as cell viability at 10 uM incubated for 5 days by MTT assay. Type of assay: functional. The following applies: MKN-45, 120 h, read-out: Activity. In outline:
as §2

The target of assay [14] is Cyclin-dependent kinase 2/cyclin A (Homo sapiens) (UniProt P24941+P20248+P78396). The assay is described as follows: Inhibition of CDK2/cyclinA assessed as enzyme residual activity at 10 uM relative to untreated control. Format: protein-complex assay. In outline: as §1
The subject of assay [15] is MOLM-14. The assay is described as follows: Cytotoxic activity against human MOLM14 cells assessed as cell viability at 10 uM incubated for 3 days by MTT assay. Type of assay: functional. Particulars: MOLM-14, 72 h, read-out: Activity. In outline:
as §2

Assay [16] relates to MKN-45. Nature of the assay: Cytotoxic activity against human MKN45 cells assessed as cell viability at 0.5 uM incubated for 5 days by MTT assay. Format: functional. Particulars: MKN-45, 120 h, read-out: Activity. In outline:
as §2

In assay [17] the test system is MKN-45. Nature of the assay: Cytotoxic activity against human MKN45 cells assessed as cell viability at 1 uM incubated for 5 days by MTT assay. Format: functional. The following applies: MKN-45, 120 h, read-out: Activity. The procedure, abridged: as §2
Assay [18] addresses Epidermal growth factor receptor (Homo sapiens) (UniProt P00533). Nature of the assay: Inhibition of EGFR assessed as enzyme residual activity at 10 uM relative to untreated control. In outline: as §1
The test system of assay [19] is MKN-45. The assay is described as follows: Induction of apoptosis in human MKN45 assessed as accumulation at subG1 phase at 5 uM incubated for 7 days by flow cytometry (reference value: 10.9 +/- 3.2%). Type of assay: functional.
For assay [20], the system named is MKN-45. The assay is described as follows: Induction of apoptosis in human MKN45 assessed as accumulation at subG1 phase at 15 uM incubated for 7 days by flow cytometry (reference value: 10.9 +/- 3.2%). Type of assay: functional.
For assay [21], the target named is Hepatocyte growth factor receptor (Homo sapiens) (UniProt P08581). Nature of the assay: Inhibition of MET assessed as enzyme residual activity at 10 uM relative to untreated control. The procedure, abridged:
as §1

A further assay concerns HUVEC. The assay is described as follows: Induction of apoptosis in human HUVEC assessed as accumulation at subG1 phase at 2.6 uM incubated for 4 days by flow cytometry (reference value: 15.4 +/- 1.5%). Format: functional.
Assay [22] deals with Protein kinase C iota type (Homo sapiens) (UniProt P41743). The assay is described as follows: Inhibition of PKCiota assessed as enzyme residual activity at 10 uM relative to untreated control. In outline:
as §1

Assay [23] relates to MKN-45. Nature of the assay: Cytotoxic activity against human MKN45 cells assessed as cell viability at 20 uM incubated for 5 days by MTT assay. Format: functional. The following applies: MKN-45, 120 h, read-out: Activity. In outline:
as §2

Each structure is given as a SMILES string.

Vascular endothelial growth factor receptor 2, sequence (P35968 whole entry): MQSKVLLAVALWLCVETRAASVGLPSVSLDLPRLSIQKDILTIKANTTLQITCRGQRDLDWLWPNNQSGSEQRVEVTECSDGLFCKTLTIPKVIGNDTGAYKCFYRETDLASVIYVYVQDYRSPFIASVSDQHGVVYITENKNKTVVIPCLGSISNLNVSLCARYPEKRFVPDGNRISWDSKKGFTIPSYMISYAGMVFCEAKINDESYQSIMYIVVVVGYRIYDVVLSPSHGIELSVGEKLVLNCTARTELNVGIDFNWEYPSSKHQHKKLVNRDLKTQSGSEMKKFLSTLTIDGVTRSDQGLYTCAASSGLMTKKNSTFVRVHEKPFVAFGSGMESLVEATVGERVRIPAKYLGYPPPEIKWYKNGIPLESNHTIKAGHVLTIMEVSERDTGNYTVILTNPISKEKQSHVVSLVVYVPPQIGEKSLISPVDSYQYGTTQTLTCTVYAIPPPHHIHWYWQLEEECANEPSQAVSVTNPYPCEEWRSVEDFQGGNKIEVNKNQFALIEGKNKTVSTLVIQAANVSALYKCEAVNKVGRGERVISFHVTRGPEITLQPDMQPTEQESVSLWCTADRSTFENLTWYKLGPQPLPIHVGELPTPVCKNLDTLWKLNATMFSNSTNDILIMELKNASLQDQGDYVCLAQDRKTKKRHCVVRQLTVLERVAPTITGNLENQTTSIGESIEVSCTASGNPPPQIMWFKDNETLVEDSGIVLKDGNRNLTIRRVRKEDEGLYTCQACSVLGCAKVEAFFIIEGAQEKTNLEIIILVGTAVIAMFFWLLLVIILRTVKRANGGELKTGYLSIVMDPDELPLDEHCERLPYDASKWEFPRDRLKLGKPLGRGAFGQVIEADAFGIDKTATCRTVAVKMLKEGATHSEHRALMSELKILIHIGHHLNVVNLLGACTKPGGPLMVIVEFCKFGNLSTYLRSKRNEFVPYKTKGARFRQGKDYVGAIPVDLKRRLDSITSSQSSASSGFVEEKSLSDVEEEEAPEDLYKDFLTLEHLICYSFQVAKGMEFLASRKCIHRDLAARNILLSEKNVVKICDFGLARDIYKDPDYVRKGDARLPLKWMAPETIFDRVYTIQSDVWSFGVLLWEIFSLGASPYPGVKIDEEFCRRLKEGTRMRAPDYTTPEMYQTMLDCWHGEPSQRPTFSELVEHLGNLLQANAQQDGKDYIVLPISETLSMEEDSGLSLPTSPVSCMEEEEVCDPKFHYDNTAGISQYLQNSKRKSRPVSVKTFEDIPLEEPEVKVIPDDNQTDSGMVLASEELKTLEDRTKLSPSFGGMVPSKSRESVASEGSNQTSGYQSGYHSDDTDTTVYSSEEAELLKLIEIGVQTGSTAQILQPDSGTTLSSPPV
Angiopoietin-1 receptor (Homo sapiens), sequence (Q02763 whole entry): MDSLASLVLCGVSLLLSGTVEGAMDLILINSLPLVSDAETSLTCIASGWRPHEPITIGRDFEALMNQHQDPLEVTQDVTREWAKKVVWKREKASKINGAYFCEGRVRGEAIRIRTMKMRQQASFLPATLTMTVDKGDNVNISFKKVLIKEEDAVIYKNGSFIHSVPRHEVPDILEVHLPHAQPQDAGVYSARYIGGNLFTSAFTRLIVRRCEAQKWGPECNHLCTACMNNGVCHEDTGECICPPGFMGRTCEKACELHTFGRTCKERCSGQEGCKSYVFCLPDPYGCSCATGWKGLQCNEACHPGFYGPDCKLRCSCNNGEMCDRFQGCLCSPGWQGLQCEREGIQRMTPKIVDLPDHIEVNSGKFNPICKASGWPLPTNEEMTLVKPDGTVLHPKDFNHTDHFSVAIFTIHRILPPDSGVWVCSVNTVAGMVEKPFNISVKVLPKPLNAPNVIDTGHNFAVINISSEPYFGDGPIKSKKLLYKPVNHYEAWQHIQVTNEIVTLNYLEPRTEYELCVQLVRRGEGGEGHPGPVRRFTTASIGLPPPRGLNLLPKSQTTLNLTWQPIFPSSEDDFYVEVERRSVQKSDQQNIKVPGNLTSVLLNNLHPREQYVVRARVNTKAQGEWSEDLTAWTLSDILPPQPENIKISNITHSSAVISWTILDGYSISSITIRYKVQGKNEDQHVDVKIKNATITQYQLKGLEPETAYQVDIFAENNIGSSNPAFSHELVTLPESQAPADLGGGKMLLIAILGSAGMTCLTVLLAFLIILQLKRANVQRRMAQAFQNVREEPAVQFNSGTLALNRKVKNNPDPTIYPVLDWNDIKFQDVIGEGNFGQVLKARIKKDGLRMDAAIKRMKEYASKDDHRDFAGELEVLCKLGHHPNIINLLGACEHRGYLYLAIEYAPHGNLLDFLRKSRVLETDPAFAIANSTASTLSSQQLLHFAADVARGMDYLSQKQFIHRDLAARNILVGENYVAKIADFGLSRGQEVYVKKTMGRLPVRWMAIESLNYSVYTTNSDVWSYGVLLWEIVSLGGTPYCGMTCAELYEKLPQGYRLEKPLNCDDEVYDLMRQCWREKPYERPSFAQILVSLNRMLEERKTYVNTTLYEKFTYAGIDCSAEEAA
Glycogen synthase kinase-3 beta, sequence (P49841 whole entry, looked up): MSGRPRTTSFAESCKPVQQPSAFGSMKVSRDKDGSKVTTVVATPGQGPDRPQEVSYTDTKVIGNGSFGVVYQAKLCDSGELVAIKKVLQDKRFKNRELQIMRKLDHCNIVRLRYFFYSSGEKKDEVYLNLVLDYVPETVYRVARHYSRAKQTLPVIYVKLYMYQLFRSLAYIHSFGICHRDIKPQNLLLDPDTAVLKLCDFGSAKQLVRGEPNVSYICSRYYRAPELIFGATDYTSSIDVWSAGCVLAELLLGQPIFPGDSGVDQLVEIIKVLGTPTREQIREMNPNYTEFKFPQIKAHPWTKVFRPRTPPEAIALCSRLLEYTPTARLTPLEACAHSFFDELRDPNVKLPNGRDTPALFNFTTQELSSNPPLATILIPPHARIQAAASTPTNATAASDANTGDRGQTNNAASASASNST

In general, IC50 refers to the point on the concentration scale where inhibition reaches its midpoint. Low readings indicate higher potency, high ones lower potency. On to `COc1cc(C2=C(c3c[nH]c4cnccc34)C(=O)NC2=O)cc(OC)c1OC`, for which the Activity in assay [1] amounted to 80%; in assay [2], 2%; in assay [4], 1%; in [6], 75%; with MKN-45 [7], 28.3%; in assay [8] it was 80%. The Activity in [10] came out at 116%; in assay [11], 83%; in [14], 88%; in assay [18] it was 111%; with MKN-45 [19], 15.8%; with MKN-45 [20], 22.9%. Also, the Activity in assay [21] came to 83%; in the assay with HUVEC it was 66.3%; in assay [22], 99%. The viability at 5 µM with MKN-45 [3] was found to be 105%. Moreover, in [5], half-maximal inhibition (IC50) was put at 18 nM. Further, in the assay with MOLM-14 [9], the viability at 50 µM turned out to be 2.4%. In addition, the viability at 0.5 µM with MOLM-14 [12] turned out to be 73.4%; with MKN-45 [16], 99.2%. Besides, the figures for the viability at 10 µM in the assay on MKN-45 [13] and in the assay with MOLM-14 [15] were 108% and 9.35%, respectively. Moreover, the viability at 1 µM in the assay on MKN-45 [17] worked out at 107%. Moreover, the viability at 20 µM in the assay on MKN-45 [23] worked out at 101%.
